Reference: ChEMBL document CHEMBL4339190, “2,6-Disubstituted imidazo[2,1-b][1,3,4]thiadiazole derivatives as potent staphylococcal biofilm inhibitors” (Eur J Med Chem, 2019)

Columns and labels:
Pseudomonas aeruginosa [1] = experiment: Antimicrobial activity against Pseudomonas aeruginosa ATCC 15442 assessed as growth inhibition of planktonic forms incubated for 24 hrs; format: organism-based; conditions: in vitro
Summary of the method: (§1)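 Broth microdilution in tryptic soy broth. Two-fold series 100 to 0.75 μg/mL made from a 1 mg/mL stock in 0.9% NaCl. Inoculum ~10⁶ cfu/mL taken from a 24 h culture, 37 °C 24 h.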

Staphylococcus aureus [2] = experiment: Antimicrobial activity against Staphylococcus aureus ATCC 25923 assessed as growth inhibition of planktonic forms incubated for 24 hrs; format: organism-based; conditions: in vitro; summary of the method: as §1
Staphylococcus aureus [3] = experiment: Antibiofilm activity against Staphylococcus aureus ATCC 6538 incubated for 24 hrs by crystal violet-staining based assay; format: functional
Summary of the method: (§2)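 Biofilm prevention: 0.5 McFarland inoculum (2.5 µL) in 100 µL TSB with 2% w/v glucose, compound present from the start over 100–0.1 µg/mL, 37 °C 24 h. Washed with PBS, stained 0.1% w/v crystal violet 30 min, eluted with 33% v/v acetic acid, read at 570 nm. BIC50 (50% inhibition versus untreated control) derived by linear regression; triplicate, repeated at least twice.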

Escherichia coli [4] = experiment: Antimicrobial activity against Escherichia coli ATCC 25922 assessed as growth inhibition of planktonic forms incubated for 24 hrs; format: organism-based; conditions: in vitro; summary of the method: as §1
[5] = tested on: Staphylococcus epidermidis; experiment: Antibiofilm activity against Staphylococcus epidermidis ATCC 12228 incubated for 24 hrs by crystal violet-staining based assay; format: functional; summary of the method: as §2
Escherichia coli [6] = experiment: Antibiofilm activity against Escherichia coli ATCC 25922 assessed as inhibition of biofilm formation at 100 ug/ml incubated for 24 hrs by crystal violet-staining based assay; format: functional; conditions: ATCC 25922, 24 h
Pseudomonas aeruginosa [7] = experiment: Antibiofilm activity against Pseudomonas aeruginosa ATCC 15442 assessed as inhibition of biofilm formation at 100 ug/ml incubated for 24 hrs by crystal violet-staining based assay; format: functional; conditions: ATCC 15442, 24 h
[8] = tested on: Staphylococcus epidermidis; experiment: Antimicrobial activity against Staphylococcus epidermidis ATCC 12228 assessed as growth inhibition of planktonic forms incubated for 24 hrs; format: organism-based; conditions: in vitro; summary of the method: as §1
Staphylococcus aureus [9] = experiment: Antibiofilm activity against Staphylococcus aureus ATCC 25923 incubated for 24 hrs by crystal violet-staining based assay; format: functional; summary of the method: as §2
Staphylococcus aureus [10] = experiment: Antimicrobial activity against Staphylococcus aureus ATCC 6538 assessed as growth inhibition of planktonic forms incubated for 24 hrs; format: organism-based; conditions: in vitro; summary of the method: as §1
Pseudomonas aeruginosa [11] = experiment: Antibiofilm activity against Pseudomonas aeruginosa ATCC 15442 incubated for 24 hrs by crystal violet-staining based assay; format: functional; summary of the method: as §2

Row | Structure (SMILES) | MIC (Pseudomonas aeruginosa [1]) | MIC (Staphylococcus aureus [2]) | MBIC50 (Staphylococcus aureus [3]) | inhibition (Staphylococcus aureus [3]) | MIC (Escherichia coli [4]) | MBIC50 [5] | inhibition [5] | inhibition at 100 µg/mL (Escherichia coli [6]) | inhibition at 100 µg/mL (Pseudomonas aeruginosa [7]) | MIC [8] | MBIC50 (Staphylococcus aureus [9]) | inhibition (Staphylococcus aureus [9]) | MIC (Staphylococcus aureus [10]) | MBIC50 (Pseudomonas aeruginosa [11]) | inhibition (Pseudomonas aeruginosa [11])
1 | Br.Cn1cc(-c2nn3cc(-c4ccc(F)cc4)nc3s2)c2ccccc21 | > 100 µg/mL | > 100 µg/mL | 17.9 µM | Dose-dependent effect | > 100 µg/mL | 68.9 µM | Dose-dependent effect | < 15% | < 15% | > 100 µg/mL | 8.6 µM | Dose-dependent effect | > 100 µg/mL |  | 
2 | Br.COc1cccc(-c2cn3nc(-c4cn(C)c5ccc(Br)cc45)sc3n2)c1 | > 100 µg/mL | > 100 µg/mL | 12.4 µM | Dose-dependent effect | > 100 µg/mL | 63.8 µM | Dose-dependent effect | < 15% |  | > 100 µg/mL | 16 µM | Dose-dependent effect | > 100 µg/mL | 26.3 µM | Dose-dependent effect
3 | Br.Cn1cc(-c2nn3cc(-c4ccccc4)nc3s2)c2ccccc21 | > 100 µg/mL | > 100 µg/mL | 18.9 µM | Dose-dependent effect | > 100 µg/mL | 47.9 µM | Dose-dependent effect | < 15% | < 15% | > 100 µg/mL | 23 µM | Dose-dependent effect | > 100 µg/mL |  | 
4 | Br.Fc1ccc(-c2cn3nc(-c4c[nH]c5ccc(Cl)cc45)sc3n2)cc1 | > 100 µg/mL | > 100 µg/mL | 24.2 µM | Dose-dependent effect | > 100 µg/mL | 100.7 µM | Dose-dependent effect | < 15% | < 15% | > 100 µg/mL | 51.3 µM | Dose-dependent effect | > 100 µg/mL |  | 
5 | Br.c1ccc(-c2cn3nc(-c4c[nH]c5ccccc45)sc3n2)cc1 | > 100 µg/mL | > 100 µg/mL | 46.5 µM | Dose-dependent effect | > 100 µg/mL | 59.1 µM | Dose-dependent effect | < 15% | < 15% | > 100 µg/mL | 35.9 µM | Dose-dependent effect | > 100 µg/mL |  | 
6 | Br.COc1ccc(OC)c(-c2cn3nc(-c4cn(C)c5ccc(Br)cc45)sc3n2)c1 | > 100 µg/mL | > 100 µg/mL | 8.9 µM | Dose-dependent effect | > 100 µg/mL | 52.3 µM | Dose-dependent effect | < 15% |  | > 100 µg/mL | 90.8 µM | Dose-dependent effect | > 100 µg/mL | 28.5 µM | Dose-dependent effect
7 | FC(F)(F)c1ccc(-c2cn3nc(-c4c[nH]c5ccc(Cl)cc45)sc3n2)cc1 | > 100 µg/mL | > 100 µg/mL | 12.6 µM | Dose-dependent effect | > 100 µg/mL | 24.5 µM | Dose-dependent effect | < 15% | < 15% | > 100 µg/mL | 9.7 µM | Dose-dependent effect | > 100 µg/mL |  | 
8 | Cn1cc(-c2nn3cc(-c4ccc(C(F)(F)F)cc4)nc3s2)c2cc(Cl)ccc21 | > 100 µg/mL | > 100 µg/mL |  |  | > 100 µg/mL |  |  |  |  | > 100 µg/mL |  |  | > 100 µg/mL |  | 
